The source made the active and inactive calls. The calls are words filed in the database; no cut-off is given here.
Experiments:
[1] = target: T1, Proteasome Macropain subunit MB1 (Homo sapiens) (UniProt P28074); assay: Inhibition of human 20S constitutive proteasome beta 5 subunit assessed as inhibition of BMV037 probe labeling at 10 uM incubated for 1 hr by SDS-PAGE analysis
T1 sequence (whole entry): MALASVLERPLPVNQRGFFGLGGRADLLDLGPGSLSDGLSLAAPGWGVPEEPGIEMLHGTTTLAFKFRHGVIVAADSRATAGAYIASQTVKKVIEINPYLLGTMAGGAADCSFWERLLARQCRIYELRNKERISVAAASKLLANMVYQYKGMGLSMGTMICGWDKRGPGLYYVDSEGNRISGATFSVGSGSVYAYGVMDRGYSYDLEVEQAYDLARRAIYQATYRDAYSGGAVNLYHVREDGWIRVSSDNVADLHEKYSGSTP
Method in brief: (§1)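 Purified human constitutive 20S (20 nM) was treated with compound at 37°C for 1 h, then labelled with 10 µM BMV037 at 37°C for 2 h. Samples were run on 10% Bis-Tris gel with MOPS buffer, and active subunits were detected by Cy5 fluorescence scan.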

[2] = system: Plasmodium falciparum 3D7; assay: Inhibition of 20S proteasome beta 5 subunit from bortezomib resistant Plasmodium falciparum 3D7 trophozoite infected erythrocytes assessed as inhibition of BMV037 probe labeling at 1 to 10 uM incubated for 1 hr by SDS-PAGE analysis; conditions: dose 1-10 µM
Plasmodium falciparum [3] = assay: Synergistic antiplasmodial activity against DHA-resistant and sorbitol synchronized ring stage forms of Plasmodium falciparum Cam3.II^R539T expressing K13 mutant assessed as reduction in parasitemia incubated for 3 hrs in presence of DHA by pulse exposure based Syto-61 staining dye based flow cytometry analysis; assay type: functional, organism-based
[4] = target: T2, Proteasome subunit beta type-10 (Homo sapiens, UniProt P40306); assay: Inhibition of human 20S immunoproteasome beta 2 subunit trypsin-like activity using fluorogenic peptide Ac-WLR-AMC as substrate in presence of PA28alpha incubated for 1 to 2 hrs by fluorescence microplate reader assay
T2 sequence (P40306 whole entry): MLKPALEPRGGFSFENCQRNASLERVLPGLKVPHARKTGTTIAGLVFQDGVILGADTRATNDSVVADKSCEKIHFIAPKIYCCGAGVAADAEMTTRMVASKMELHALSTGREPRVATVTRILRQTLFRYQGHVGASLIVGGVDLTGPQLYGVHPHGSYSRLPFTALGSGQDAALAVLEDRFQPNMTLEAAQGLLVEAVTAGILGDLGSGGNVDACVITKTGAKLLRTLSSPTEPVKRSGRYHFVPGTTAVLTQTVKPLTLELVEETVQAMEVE

[5] = target: T1, Proteasome Macropain subunit MB1 (Homo sapiens); assay: Inhibition of human 20S constitutive proteasome beta 5 subunit assessed as inhibition of BMV037 probe labeling at 1 to 10 uM incubated for 1 hr by SDS-PAGE analysis; conditions: dose 1-10 µM; method in brief: as §1
[6] = target: T1, Proteasome Macropain subunit MB1 (Homo sapiens); assay: Inhibition of human 20S constitutive proteasome beta 5 subunit assessed as inhibition of BMV037 probe labeling at 1 uM incubated for 1 hr by SDS-PAGE analysis; method in brief: as §1
[7] = target: T3, Proteasome subunit beta type-9 (Homo sapiens) (UniProt P28065); assay: Inhibition of human 20S immunoproteasome beta 1 subunit assessed as inhibition of BMV037 probe labeling at 1 to 10 uM incubated for 1 hr by SDS-PAGE analysis; conditions: dose 1-10 µM
T3 sequence (whole entry): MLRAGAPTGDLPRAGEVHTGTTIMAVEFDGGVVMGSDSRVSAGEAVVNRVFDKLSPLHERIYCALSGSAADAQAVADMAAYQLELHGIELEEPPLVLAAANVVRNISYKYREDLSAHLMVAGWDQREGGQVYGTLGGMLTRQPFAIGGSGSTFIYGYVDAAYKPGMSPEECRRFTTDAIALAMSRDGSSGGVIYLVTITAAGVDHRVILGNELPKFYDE
Method in brief: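 Purified human immuno-20S (20 nM) was incubated with compound at 37°C for 1 h, then labelled with 10 µM BMV037 at 37°C for 2 h. Samples were run on 4-12% Bis-Tris gel with MES buffer, and active subunits were visualised by Cy5 fluorescence.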

[8] = system: Plasmodium falciparum 3D7; assay: Inhibition of 20S proteasome beta 2 subunit in bortezomib-resistant Plasmodium falciparum 3D7 assessed as inhibition of BMV037 probe labeling at 1 to 10 uM incubated for 1 hr by SDS-PAGE analysis; conditions: dose 1-10 µM
[9] = system: Plasmodium falciparum 3D7; assay: Inhibition of 20S proteasome beta 2 subunit from bortezomib resistant Plasmodium falciparum 3D7 trophozoite infected erythrocytes assessed as inhibition of BMV037 probe labeling at 1 to 10 uM incubated for 1 hr by SDS-PAGE analysis; conditions: dose 1-10 µM
[10] = target: T4, Proteasome component C5 (Homo sapiens) (UniProt P20618); assay: Inhibition of human 20S constitutive proteasome beta 1 subunit assessed as inhibition of BMV037 probe labeling at 1 uM incubated for 1 hr by SDS-PAGE analysis; method in brief: as §1
T4 sequence (whole entry): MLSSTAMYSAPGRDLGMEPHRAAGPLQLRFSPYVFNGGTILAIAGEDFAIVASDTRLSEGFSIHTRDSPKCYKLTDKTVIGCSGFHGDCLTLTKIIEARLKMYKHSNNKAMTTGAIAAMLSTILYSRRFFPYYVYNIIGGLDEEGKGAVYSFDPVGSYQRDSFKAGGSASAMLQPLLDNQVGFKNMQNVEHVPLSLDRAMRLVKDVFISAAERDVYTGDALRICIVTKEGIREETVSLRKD

[11] = target: T4, Proteasome component C5 (Homo sapiens); assay: Inhibition of human 20S constitutive proteasome beta 1 subunit assessed as inhibition of BMV037 probe labeling at 1 to 10 uM incubated for 1 hr by SDS-PAGE analysis; conditions: dose 1-10 µM; method in brief: as §1
[12] = target: T1, Proteasome Macropain subunit MB1 (Homo sapiens); assay: Binding affinity to human 20S constitutive proteasome beta 5 subunit assessed as half-life using fluorogenic peptide Ac-WLA-AMC as substrate in presence of PA28alpha by fluorescence based microplate reader assay
Plasmodium falciparum [13] = assay: Binding affinity to Plasmodium falciparum 20S proteasome beta 5 subunit assessed as half-life using fluorogenic peptide Ac-WLA-AMC as substrate in presence of PA28alpha by fluorescence based microplate reader assay
[14] = target: Proteasome Macropain subunit (Homo sapiens) (UniProt P49721); assay: Binding affinity to human 20S constitutive proteasome beta 2 subunit assessed as half-life using fluorogenic peptide Ac-WLR-AMC as substrate in presence of PA28alpha by fluorescence based microplate reader assay
Chain of Proteasome Macropain subunit (Homo sapiens) (P49721 whole entry): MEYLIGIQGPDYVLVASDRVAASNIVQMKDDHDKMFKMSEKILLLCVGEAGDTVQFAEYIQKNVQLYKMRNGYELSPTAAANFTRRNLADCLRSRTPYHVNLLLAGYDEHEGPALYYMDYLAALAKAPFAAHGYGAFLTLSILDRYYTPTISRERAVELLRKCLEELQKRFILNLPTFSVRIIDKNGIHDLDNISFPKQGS

Plasmodium falciparum [15] = assay: Binding affinity to Plasmodium falciparum 20S proteasome beta 2 subunit assessed as half-life using fluorogenic peptide Ac-WLR-AMC as substrate in presence of PA28alpha by fluorescence based microplate reader assay
[16] = Binding affinity to Plasmodium falciparum 20S proteasome beta 5 subunit assessed as equilibrium constant using fluorogenic peptide Ac-WLA-AMC as substrate in presence of PA28alpha by fluorescence based microplate reader assay
[17] = target: T5, Proteasome Macropain subunit MB1 (Homo sapiens, UniProt P28074); assay: Binding affinity to human 20S constitutive proteasome beta 5 subunit assessed as equilibrium constant using fluorogenic peptide Ac-WLA-AMC as substrate in presence of PA28alpha by fluorescence based microplate reader assay
T5 sequence (P28074 whole entry): T1 sequence (whole entry)

[18] = Binding affinity to Plasmodium falciparum 20S proteasome beta 2 subunit assessed as equilibrium constant using fluorogenic peptide Ac-WLR-AMC as substrate in presence of PA28alpha by fluorescence based microplate reader assay

Compound | inhibition [1] | inhibition [2] | Activity (Plasmodium falciparum [3]) | IC50 [4] [nM] | inhibition [5] | inhibition [6] | inhibition [7] | inhibition [8] | inhibition [9] | inhibition [10] | inhibition [11] | T1/2 [12] [h] | T1/2 (Plasmodium falciparum [13]) [h] | T1/2 [14] [min] | T1/2 (Plasmodium falciparum [15]) [h] | Ki [16] [nM] | Ki [17] [nM] | Ki [18] [nM]
CC(=O)N1CCC[C@@H]1C(=O)N[C@@H](C)C(=O)N[C@@H](Cc1ccccc1)B(O)O | inactive | Active | Active | > 10000 | – | – | – | – | – | – | – | – | – | – | – | – | – | –
Cc1ccc(S(=O)(=O)N[C@@H](CC(=O)NCC(C)(C)C)C(=O)N[C@@H](Cc2ccccc2)C(=O)N[C@@H](CC(C)C)B(O)O)cc1 | – | Active | – | 130 | Active | inactive | Active | Active | Active | inactive | Active | – | – | – | – | – | – | –
CC(C)C[C@H](NC(=O)[C@H](Cc1ccccc1)NC(=O)Cc1ccc(O)cc1)B(O)O | – | – | Active | 300 | Active | – | Active | Active | Active | – | Active | 1.77 | 1.08 | 2 | 1.08 | 4.3 | 0.13 | 6.4
